The source made the active and inactive calls. The rule behind the calls is not given here.
What was measured:
[1] = target: T1, Metabotropic glutamate receptor 2 (Homo sapiens, UniProt Q14416); assay: Displacement of [3H]-JNJ46281222 from human metabotropic glutamate receptor 2 expressed in CHOK1 cell membranes after 60 mins by liquid scintillation counting method
Target sequence in this assay (Q14416 whole entry): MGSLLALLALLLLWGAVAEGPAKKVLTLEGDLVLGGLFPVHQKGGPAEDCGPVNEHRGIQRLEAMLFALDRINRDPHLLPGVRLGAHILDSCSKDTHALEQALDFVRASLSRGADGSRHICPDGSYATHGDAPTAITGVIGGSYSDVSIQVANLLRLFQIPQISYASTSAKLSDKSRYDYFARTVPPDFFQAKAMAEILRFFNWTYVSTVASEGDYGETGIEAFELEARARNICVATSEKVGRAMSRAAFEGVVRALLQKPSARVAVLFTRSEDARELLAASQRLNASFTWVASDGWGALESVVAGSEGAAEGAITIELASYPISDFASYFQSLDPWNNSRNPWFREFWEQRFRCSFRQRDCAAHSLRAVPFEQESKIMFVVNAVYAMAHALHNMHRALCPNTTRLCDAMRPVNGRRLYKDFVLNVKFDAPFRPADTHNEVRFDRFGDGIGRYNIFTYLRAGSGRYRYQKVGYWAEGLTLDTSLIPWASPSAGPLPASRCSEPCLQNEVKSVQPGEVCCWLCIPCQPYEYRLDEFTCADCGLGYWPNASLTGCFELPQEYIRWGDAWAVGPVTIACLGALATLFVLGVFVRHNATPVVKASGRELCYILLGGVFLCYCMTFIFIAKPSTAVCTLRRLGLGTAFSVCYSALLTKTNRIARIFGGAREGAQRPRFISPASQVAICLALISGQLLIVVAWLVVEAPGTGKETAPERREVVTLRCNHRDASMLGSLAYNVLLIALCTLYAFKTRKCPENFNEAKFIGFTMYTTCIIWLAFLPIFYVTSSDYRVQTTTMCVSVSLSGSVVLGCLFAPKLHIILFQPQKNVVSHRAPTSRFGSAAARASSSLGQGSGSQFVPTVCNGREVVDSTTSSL

[2] = target: T1, Metabotropic glutamate receptor 2; assay: Binding affinity to human metabotropic glutamate receptor 2 expressed in CHOK1 cell membranes by scintillation proximity assay
Target sequence in this assay (Q14416 whole entry): as above

[3] = target: T1, Metabotropic glutamate receptor 2; assay: Positive allosteric modulation of human metabotropic glutamate receptor 2 expressed in CHOK1 cell membranes assessed as increase in glutamate-induced [35S]GTPgammaS binding preincubated for 30 mins followed by [35S]GTPgammaS addition measured after 30 mins by Topcount scintillation counting method; format: functional
Target sequence in this assay (Q14416 whole entry): as above

[4] = target: T1, Metabotropic glutamate receptor 2; assay: Displacement of [3H]JNJ-46281222 from human metabotropic glutamate receptor 2 expressed in CHOK1 cell membranes assessed as residence time measured every 30 sec for 120 mins by scintillation proximity assay
Procedure, shortened: (§1)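 For the SPA competition association, CHO-K1_hmGlu2 membranes (20 µg) were pre-coupled 30 min to WGA SPA beads, then mixed with 6 nM [3H]JNJ-46281222, competitor and 1 mM glutamate. Counts were read every 30 s for 120 min at 28°C.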
Target sequence in this assay (Q14416 19-872 limits assumed): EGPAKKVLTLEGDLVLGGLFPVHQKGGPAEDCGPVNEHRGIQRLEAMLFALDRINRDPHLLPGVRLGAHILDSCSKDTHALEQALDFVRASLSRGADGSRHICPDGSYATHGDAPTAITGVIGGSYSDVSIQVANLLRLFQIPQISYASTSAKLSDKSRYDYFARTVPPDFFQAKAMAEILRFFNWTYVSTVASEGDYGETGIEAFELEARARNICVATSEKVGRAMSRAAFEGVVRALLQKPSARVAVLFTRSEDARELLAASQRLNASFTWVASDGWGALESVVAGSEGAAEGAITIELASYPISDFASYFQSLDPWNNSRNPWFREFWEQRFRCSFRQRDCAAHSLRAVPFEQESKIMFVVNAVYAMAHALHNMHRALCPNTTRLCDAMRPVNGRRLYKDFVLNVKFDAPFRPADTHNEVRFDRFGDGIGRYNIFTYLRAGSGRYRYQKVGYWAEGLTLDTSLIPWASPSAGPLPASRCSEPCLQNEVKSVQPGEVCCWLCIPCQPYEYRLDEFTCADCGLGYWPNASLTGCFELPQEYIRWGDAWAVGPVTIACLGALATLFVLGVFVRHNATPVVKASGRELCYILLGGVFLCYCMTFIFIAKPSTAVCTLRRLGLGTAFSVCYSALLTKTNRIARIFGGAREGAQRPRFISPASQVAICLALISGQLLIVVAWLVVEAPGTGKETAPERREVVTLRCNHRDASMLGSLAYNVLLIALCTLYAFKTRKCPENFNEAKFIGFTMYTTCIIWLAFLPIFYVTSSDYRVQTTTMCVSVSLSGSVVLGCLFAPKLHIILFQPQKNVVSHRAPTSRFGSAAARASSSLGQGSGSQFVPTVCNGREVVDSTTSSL

[5] = target: T1, Metabotropic glutamate receptor 2; assay: Displacement of [3H]JNJ-46281222 from human metabotropic glutamate receptor 2 expressed in CHOK1 cell membranes assessed as dissociation rate constant measured every 30 sec for 120 mins by scintillation proximity assay; procedure, shortened: as §1
Target sequence in this assay (Q14416 19-872 limits assumed): as above

[6] = target: T1, Metabotropic glutamate receptor 2; assay: Displacement of [3H]JNJ-46281222 from human metabotropic glutamate receptor 2 expressed in CHOK1 cell membranes assessed as association rate constant measured every 30 sec for 120 mins by scintillation proximity assay; procedure, shortened: as §1
Target sequence in this assay (Q14416 19-872 limits assumed): as above

[7] = target: T1, Metabotropic glutamate receptor 2; assay: Positive allosteric modulation of human metabotropic glutamate receptor 2 expressed in CHOK1 cells assessed as cellular impedance measured for 20 mins with 15 sec time interval followed by 40 mins with 5 mins time interval and subsequently measured with 15 mins time interval in presence of endogenous glutamate levels by RTCA; format: cell-based
Procedure, shortened: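 Whole-cell impedance (Cell Index) in CHO-K1_hmGlu2 cells, 40,000/well, 18 h at 37°C before compound addition. Endogenous glutamate was about 90 µM. […] Three experiments in duplicate.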
Target sequence in this assay (Q14416 whole entry): as the sequence (Q14416 whole entry) above

[8] = target: T1, Metabotropic glutamate receptor 2; assay: Displacement of [3H]-JNJ46281222 from human metabotropic glutamate receptor 2 expressed in CHOK1 cell membranes after 60 mins by microbeta counting analysis
Target sequence in this assay (Q14416 whole entry): as above

[9] = target: T1, Metabotropic glutamate receptor 2; assay: Positive allosteric modulation of human metabotropic glutamate receptor 2 expressed in CHOK1 cells assessed as cellular impedance response by label-free xCELLigence assay
Target sequence in this assay (Q14416 19-872 limits assumed): as the sequence (Q14416 19-872 limits assumed) above

[10] = target: T1, Metabotropic glutamate receptor 2; assay: Positive allosteric modulation of human metabotropic glutamate receptor 2 expressed in CHOK1 cells assessed as cellular impedance at 60 nM incubated for 5mins followed by compound washout in presence of endogenous glutamate levels by RTCA; format: cell-based
Target sequence in this assay (Q14416 19-872 limits assumed): as above

[11] = target: Metabotropic glutamate receptor 1 (Homo sapiens) (UniProt Q13255); assay: Agonist activity at human metabotropic glutamate receptor 1 expressed in HEK293 cells assessed as induction of Ca2+ internalization after 1 hr by fluo-4-AM dye based fluorescence assay; format: functional, cell-based
[12] = target: Metabotropic glutamate receptor 3 (Homo sapiens) (UniProt Q14832); assay: Antagonist activity at human metabotropic glutamate receptor 3 expressed in HEK293 cells assessed as inhibition of glutamate-induced Ca2+ internalization after 1 hr by fluo-4-AM dye based fluorescence assay; format: functional, cell-based
[13] = target: Metabotropic glutamate receptor 4 (Homo sapiens) (UniProt Q14833); assay: Agonist activity at human metabotropic glutamate receptor 4 assessed as increase in [35S]GTPgammaS binding preincubated for 30 mins followed by [35S]GTPgammaS addition measured after 30 mins by Topcount scintillation counting method; format: functional
[14] = target: Metabotropic glutamate receptor 5 (Homo sapiens) (UniProt P41594); assay: Positive allosteric modulation of human metabotropic glutamate receptor 5 expressed in HEK293 cells assessed as induction of Ca2+ […] after 1 hr in the presence of glutamate by fluo-4-AM dye based fluorescence assay; format: functional, cell-based
[15] = target: Metabotropic glutamate receptor 6 (Rattus norvegicus) (UniProt P35349); assay: Agonist activity at rat metabotropic glutamate receptor 6 expressed in CHO cell membranes assessed as increase in [35S]GTPgammaS binding preincubated for 30 mins followed by [35S]GTPgammaS addition measured after 30 mins by Topcount scintillation counting method; format: functional
[16] = target: Metabotropic glutamate receptor 7 (Homo sapiens) (UniProt Q14831); assay: Antagonist activity at human metabotropic glutamate receptor 7 expressed in HEK293 cells assessed as inhibition of glutamate-induced Ca2+ internalization after 1 hr by fluo-4-AM dye based fluorescence assay; format: functional, cell-based
[17] = target: Metabotropic glutamate receptor 5 (Homo sapiens) (UniProt P41594); assay: Antagonist activity at human metabotropic glutamate receptor 5 expressed in HEK293 cells assessed as inhibition of glutamate-induced Ca2+ internalization after 1 hr by fluo-4-AM dye based fluorescence assay; format: functional, cell-based
[18] = target: Metabotropic glutamate receptor 6 (Rattus norvegicus) (UniProt P35349); assay: Antagonist activity at rat metabotropic glutamate receptor 6 expressed in CHO cell membranes assessed as inhibition of glutamate-induced [35S]GTPgammaS binding preincubated for 30 mins followed by [35S]GTPgammaS addition measured after 30 mins by Topcount scintillation counting method; format: functional
[19] = target: Metabotropic glutamate receptor 8 (Homo sapiens) (UniProt O00222); assay: Antagonist activity at human metabotropic glutamate receptor 8 expressed in HEK293 cells assessed as inhibition of glutamate-induced Ca2+ internalization after 1 hr by fluo-4-AM dye based fluorescence assay; format: functional, cell-based
[20] = target: Metabotropic glutamate receptor 7 (Homo sapiens) (UniProt Q14831); assay: Agonist activity at human metabotropic glutamate receptor 7 expressed in HEK293 cells assessed as induction of Ca2+ internalization after 1 hr by fluo-4-AM dye based fluorescence assay; format: functional, cell-based
[21] = target: Metabotropic glutamate receptor 4 (Homo sapiens) (UniProt Q14833); assay: Antagonist activity at human metabotropic glutamate receptor 4 assessed as inhibition of glutamate-induced [35S]GTPgammaS binding preincubated for 30 mins followed by [35S]GTPgammaS addition measured after 30 mins by Topcount scintillation counting method; format: functional
[22] = target: Metabotropic glutamate receptor 1 (Homo sapiens) (UniProt Q13255); assay: Antagonist activity at human metabotropic glutamate receptor 1 expressed in HEK293 cells assessed as inhibition of glutamate-induced Ca2+ internalization after 1 hr by fluo-4-AM dye based fluorescence assay; format: functional, cell-based
[23] = target: Metabotropic glutamate receptor 8 (Homo sapiens) (UniProt O00222); assay: Agonist activity at human metabotropic glutamate receptor 8 expressed in HEK293 cells assessed as induction of Ca2+ internalization after 1 hr by fluo-4-AM dye based fluorescence assay; format: functional, cell-based
[24] = target: Metabotropic glutamate receptor 5 (Homo sapiens) (UniProt P41594); assay: Agonist activity at human metabotropic glutamate receptor 5 expressed in HEK293 cells assessed as induction of Ca2+ internalization after 1 hr by fluo-4-AM dye based fluorescence assay; format: functional, cell-based
[25] = target: Metabotropic glutamate receptor 3 (Homo sapiens) (UniProt Q14832); assay: Agonist activity at human metabotropic glutamate receptor 3 expressed in HEK293 cells assessed as induction of Ca2+ internalization after 1 hr by fluo-4-AM dye based fluorescence assay; format: functional, cell-based
Rattus norvegicus [26] = assay: Effect on total sleep in Sprague-Dawley rat at 1 to 10 mg/kg, po measured for 2 hrs; format: ADME, organism-based; details: in vivo
Brain = assay: Unbound concentration in Sprague-Dawley rat brain at 10 mg/kg, po measured after 1 hr; format: ADME, organism-based; details: in vivo
Rattus norvegicus [27] = assay: In vivo positive allosteric modulation of metabotropic glutamate receptor 2 in Sprague-Dawley rat assessed as reduction in REM at 10 mg/kg, po measured for 24 consecutive 5 mins period; format: functional, organism-based
Procedure, shortened: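 Sprague-Dawley rats (n=8 per group) received single oral doses of 1, 3 or 10 mg/kg or 20% CD vehicle. REM sleep was scored in 24 consecutive 5-min bins over the first 2 h. Comparison was by mixed-model ANOVA.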

Sequence of Metabotropic glutamate receptor 4 (Homo sapiens) (Q14833 whole entry): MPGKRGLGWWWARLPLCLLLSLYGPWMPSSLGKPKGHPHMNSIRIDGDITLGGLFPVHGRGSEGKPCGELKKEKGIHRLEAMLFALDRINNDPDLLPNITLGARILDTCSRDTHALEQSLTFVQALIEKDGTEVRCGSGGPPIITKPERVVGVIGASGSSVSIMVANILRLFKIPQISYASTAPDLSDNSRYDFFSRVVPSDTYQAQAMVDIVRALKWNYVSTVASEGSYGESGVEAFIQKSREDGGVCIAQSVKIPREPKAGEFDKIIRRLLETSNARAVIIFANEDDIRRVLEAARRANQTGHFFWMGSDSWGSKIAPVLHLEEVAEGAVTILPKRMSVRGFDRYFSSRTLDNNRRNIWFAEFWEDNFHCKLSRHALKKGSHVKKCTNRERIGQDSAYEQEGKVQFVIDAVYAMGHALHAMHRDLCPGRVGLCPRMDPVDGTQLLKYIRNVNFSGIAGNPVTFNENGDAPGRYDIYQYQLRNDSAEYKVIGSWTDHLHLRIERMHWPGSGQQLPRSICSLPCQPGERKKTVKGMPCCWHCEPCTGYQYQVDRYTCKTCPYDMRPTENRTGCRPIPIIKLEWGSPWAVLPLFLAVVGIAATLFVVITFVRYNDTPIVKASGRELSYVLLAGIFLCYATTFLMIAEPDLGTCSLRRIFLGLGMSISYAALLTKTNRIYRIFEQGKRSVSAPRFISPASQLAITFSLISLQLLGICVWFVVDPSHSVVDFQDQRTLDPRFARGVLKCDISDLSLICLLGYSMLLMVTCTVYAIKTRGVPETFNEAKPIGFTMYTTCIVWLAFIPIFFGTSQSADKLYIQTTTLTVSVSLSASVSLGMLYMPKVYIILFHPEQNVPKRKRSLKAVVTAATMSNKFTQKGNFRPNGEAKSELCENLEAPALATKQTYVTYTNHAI
Sequence of Metabotropic glutamate receptor 1 (Homo sapiens) (Q13255 19-1194 limits assumed): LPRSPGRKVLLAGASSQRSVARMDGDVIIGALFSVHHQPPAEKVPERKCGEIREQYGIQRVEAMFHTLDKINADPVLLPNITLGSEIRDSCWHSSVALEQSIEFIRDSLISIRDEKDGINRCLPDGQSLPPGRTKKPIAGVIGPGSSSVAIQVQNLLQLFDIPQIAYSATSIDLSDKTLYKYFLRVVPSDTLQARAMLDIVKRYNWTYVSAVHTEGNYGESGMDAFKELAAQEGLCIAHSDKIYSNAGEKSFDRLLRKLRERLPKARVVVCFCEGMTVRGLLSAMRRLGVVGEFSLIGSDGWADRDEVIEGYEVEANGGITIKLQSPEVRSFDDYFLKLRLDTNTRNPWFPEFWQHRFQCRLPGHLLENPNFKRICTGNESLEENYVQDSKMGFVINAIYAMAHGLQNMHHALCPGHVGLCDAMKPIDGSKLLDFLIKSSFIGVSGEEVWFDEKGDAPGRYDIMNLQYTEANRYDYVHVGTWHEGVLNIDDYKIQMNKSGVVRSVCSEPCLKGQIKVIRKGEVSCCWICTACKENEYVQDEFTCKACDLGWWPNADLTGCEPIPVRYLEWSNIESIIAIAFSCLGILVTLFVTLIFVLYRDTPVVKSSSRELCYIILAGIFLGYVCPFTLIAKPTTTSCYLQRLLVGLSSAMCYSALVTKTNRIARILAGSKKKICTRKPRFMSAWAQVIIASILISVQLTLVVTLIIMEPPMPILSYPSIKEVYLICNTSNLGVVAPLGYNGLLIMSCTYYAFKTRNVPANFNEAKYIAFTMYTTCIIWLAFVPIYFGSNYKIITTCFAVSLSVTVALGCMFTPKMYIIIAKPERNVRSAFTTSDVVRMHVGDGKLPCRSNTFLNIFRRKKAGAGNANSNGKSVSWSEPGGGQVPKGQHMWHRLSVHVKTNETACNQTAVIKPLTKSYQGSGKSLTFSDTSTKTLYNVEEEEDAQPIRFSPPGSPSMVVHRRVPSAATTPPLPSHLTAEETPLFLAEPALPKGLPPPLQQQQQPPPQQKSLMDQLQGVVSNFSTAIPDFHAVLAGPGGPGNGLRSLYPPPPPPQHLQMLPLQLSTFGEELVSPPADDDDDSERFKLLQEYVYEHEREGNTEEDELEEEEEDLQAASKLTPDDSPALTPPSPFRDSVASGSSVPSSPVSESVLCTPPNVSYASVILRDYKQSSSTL
Sequence of Metabotropic glutamate receptor 7 (Homo sapiens) (Q14831 whole entry): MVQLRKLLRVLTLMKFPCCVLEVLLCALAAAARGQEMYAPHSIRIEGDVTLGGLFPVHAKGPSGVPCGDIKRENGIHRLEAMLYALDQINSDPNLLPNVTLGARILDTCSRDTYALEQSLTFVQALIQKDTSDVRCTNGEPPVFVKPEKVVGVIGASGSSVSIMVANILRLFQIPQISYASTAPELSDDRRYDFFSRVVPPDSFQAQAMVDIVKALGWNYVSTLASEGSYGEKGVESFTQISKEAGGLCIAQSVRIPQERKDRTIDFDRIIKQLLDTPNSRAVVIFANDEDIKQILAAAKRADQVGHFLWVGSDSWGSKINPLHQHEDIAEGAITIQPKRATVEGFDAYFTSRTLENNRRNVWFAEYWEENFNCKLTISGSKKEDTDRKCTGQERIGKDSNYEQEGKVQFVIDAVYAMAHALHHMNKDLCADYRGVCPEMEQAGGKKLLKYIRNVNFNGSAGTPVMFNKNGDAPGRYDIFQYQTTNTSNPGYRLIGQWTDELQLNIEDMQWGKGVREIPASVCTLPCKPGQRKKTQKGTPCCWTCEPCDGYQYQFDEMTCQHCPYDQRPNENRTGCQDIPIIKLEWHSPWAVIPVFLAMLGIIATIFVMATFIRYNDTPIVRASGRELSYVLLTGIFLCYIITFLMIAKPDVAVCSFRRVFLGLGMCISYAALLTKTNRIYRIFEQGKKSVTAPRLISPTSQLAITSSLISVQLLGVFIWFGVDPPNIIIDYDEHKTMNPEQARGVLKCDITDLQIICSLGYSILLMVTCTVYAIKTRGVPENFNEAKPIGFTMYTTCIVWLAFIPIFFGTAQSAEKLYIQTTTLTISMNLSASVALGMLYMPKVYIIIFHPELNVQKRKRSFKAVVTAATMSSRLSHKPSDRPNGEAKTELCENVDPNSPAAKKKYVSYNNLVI

Kd [2] [nM] | EC50 [3] [nM] | TIME [4] [h] | K [5] [min⁻¹] | K [6] | Ki [8] [nM] | Activity [11] | inhibition [12] | Activity [13] | Activity [14] | Activity [15] | inhibition [16] | inhibition [17] | inhibition [18] | inhibition [19] | Activity [20] | inhibition [21] | inhibition [22] | Activity [23] | Activity [24] | SMILES | further results
51 | 79.4 | 0.185 | 0.09 | 1.7 ×10⁶ /M/min | – | – | – | – | – | – | – | – | – | – | – | – | – | – | – | N#Cc1c(N2CCC(c3ccccc3)CC2)ccn(CC2CC2)c1=O | Ki [1]: 26.3 nM
1.5 | 1.12 | 0.825 | 0.02 | 1.4 ×10⁷ /M/min | 0.891 | – | – | – | – | – | – | – | – | – | – | – | – | – | – | O[C@]1(C2CC2)CC[C@H](Nc2ccc(-c3ccn4c(CC5CC5)nnc4c3C(F)(F)F)cc2Cl)CC1 | EC50 [7]: 11.2 nM; EC80 [9]: 60 nM; Activity [10]: Active
1 | 12.3 | 0.272 | 0.061 | 6.2 ×10⁷ /M/min | 6.03 | inactive | inactive | inactive | inactive | inactive | inactive | inactive | inactive | inactive | inactive | inactive | inactive | inactive | inactive | Cc1ccc(Oc2ccc(-c3ccn4c(CC5CC5)nnc4c3Cl)cc2Cl)c(C)n1 | Activity [25]: inactive
2.5 | 8.71 | 0.502 | 0.033 | 1.3 ×10⁷ /M/min | 2.57 | – | – | – | – | – | – | – | – | – | – | – | – | – | – | Cc1ccc(Oc2ccc(-c3ccn4c(CC5CC5)nnc4c3C(F)(F)F)cc2F)c(C)n1 | Activity (Rattus norvegicus [26]): Non-Toxic; Drug uptake(free) (Brain): 5 ng/g; Activity (Rattus norvegicus [27]): Active
12.7 | 63.1 | 0.273 | 0.061 | 4.8 ×10⁶ /M/min | 10.2 | inactive | inactive | inactive | inactive | inactive | inactive | inactive | inactive | inactive | inactive | inactive | inactive | inactive | inactive | Fc1cc(-c2ccn3c(CC4CC4)nnc3c2Cl)ccc1NC1CC1 | Activity [25]: inactive
16.6 | 158 | 0.122 | 0.137 | 8.3 ×10⁶ /M/min | 11.5 | – | – | – | – | – | – | – | – | – | – | – | – | – | – | O[C@H]1CC[C@H](Oc2ccc(-c3ccn4c(CC(F)(F)F)nnc4c3Cl)cc2Cl)CC1 | –
